Legend:
[1] = Neurotoxicity in ip dosed C57B/6 mouse after 30 mins by rotarod test; type: toxicity, organism-based; conditions: in vivo
Procedure, shortened: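 Minimal neurotoxicity in mice was scored on the rotarod, 30 min after i.p. administration. TD50 was reported in mg/kg with a range in parentheses.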

Mus musculus [2] = assay: Anticonvulsant activity in ip dosed C57B/6 mouse assessed as inhibition of maximal electroshock-induced seizures; type: functional; conditions: C57B/6, ip
Mus musculus [3] = organism: Mus musculus; assay: Protective index, ratio of TD50 for C57B/6 mouse by rotarod test to ED50 for C57BL/6 mouse by MES test; type: functional
Mus musculus [4] = assay: Anticonvulsant activity in C57B/6 mouse assessed as inhibition of pentylenetetrazole-induced clonic seizures at 50 mg/kg, ip after 0.5 hrs relative to control; type: functional; design: scale not given: the % may be the effect or the level left; conditions: dose 100 mg/kg; route intraperitoneal; in the assay text read “100 mg/kg” for “50 mg/kg”
Procedure, shortened: (§1)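 Seizures in mice were induced by pentylenetetrazole 85 mg/kg in saline, s.c., 30 min after i.p. test agent. Animals were caged singly and watched for 30 min. Clonic and tonic seizures and deaths were counted.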

Mus musculus [5] = assay: Anticonvulsant activity in C57B/6 mouse assessed as inhibition of pentylenetetrazole-induced tonic seizures at 50 mg/kg, ip after 0.5 hrs relative to control; type: functional; design: scale not given: the % may be the effect or the level left; conditions: route intraperitoneal; procedure, shortened: as §1
Mus musculus [6] = assay: Anticonvulsant activity in C57B/6 mouse assessed as inhibition of isoniazid-induced clonic seizures at 50 mg/kg, ip after 0.5 hrs relative to control; type: functional; design: scale not given: the % may be the effect or the level left; conditions: route intraperitoneal
Procedure, shortened: (§2)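 Isoniazid-induced seizure model in mice. Isoniazid 250 mg/kg was given 30 min after i.p. test agent. Clonic seizures, tonic seizures and lethality were counted. Treated groups were compared with the control group.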

Mus musculus [7] = assay: Anticonvulsant activity in C57B/6 mouse assessed as inhibition of isoniazid-induced tonic seizures at 50 mg/kg, ip after 0.5 hrs relative to control; type: functional; design: scale not given: the % may be the effect or the level left; conditions: route intraperitoneal; procedure, shortened: as §2
Mus musculus [8] = assay: Toxicity in isoniazid-induced seizure C57B/6 mouse model assessed as lethality at 50 mg/kg, ip after 0.5 hrs relative to control; type: organism-based; design: dose 50 mg/kg, route intraperitoneal; conditions: in vivo
Procedure, shortened: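 Mice received the test agent i.p., then isoniazid 250 mg/kg 30 min later. Clonic seizures, tonic seizures and lethality were recorded, and treated groups were compared with a control group.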

Mus musculus [9] = assay: Anticonvulsant activity in C57B/6 mouse assessed as inhibition of strychnine-induced clonic seizures at 50 mg/kg, ip after 0.5 hrs relative to control; type: functional; design: scale not given: the % may be the effect or the level left; conditions: route intraperitoneal
Procedure, shortened: (§3)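 Strychnine chlorhydrate in saline (1.2 mg/kg) was injected s.c. into mice 30 min after i.p. test agent. Animals were caged singly and observed for 30 min. Seizure onset time, clonic and tonic seizure counts and lethality were recorded. Controls received vehicle only.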

Mus musculus [10] = assay: Anticonvulsant activity in C57B/6 mouse assessed as inhibition of strychnine-induced tonic seizures at 50 mg/kg, ip after 0.5 hrs relative to control; type: functional; design: scale not given: the % may be the effect or the level left; conditions: route intraperitoneal; procedure, shortened: as §3
Mus musculus [11] = assay: Toxicity in strychnine-induced seizure C57B/6 mouse model assessed as lethality at 50 mg/kg, ip after 0.5 hrs relative to control; type: organism-based; design: dose 50 mg/kg, route intraperitoneal; conditions: in vivo
Procedure, shortened: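 Test agent given i.p.; controls received vehicle only. After 30 min, strychnine chlorhydrate 1.2 mg/kg in saline was injected s.c. Mice were caged individually and observed 30 min, recording seizure onset time, clonic and tonic seizure numbers and lethality.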

Row | Structure (SMILES) | TD50 at 0.5 h [1] | other results
1 | O=C1COc2cc(NCc3cccc(F)c3)ccc2N1 | 228 mg/kg | 
2 | O=C1COc2cc(NCc3ccccc3Cl)ccc2N1 | > 300 mg/kg | 
3 | O=C1COc2ccccc2N1 | > 300 mg/kg | ED50 (Mus musculus [2]): 300 mg/kg
4 | O=C1COc2cc(NCc3ccc4c(c3)OCO4)ccc2N1 | > 300 mg/kg | ED50 (Mus musculus [2]): 63.4 mg/kg; Ratio (Mus musculus [3]): >4.7
5 | O=C1COc2cc(NCc3ccc(F)cc3)ccc2N1 | 228 mg/kg | 
6 | Cc1ccc(CNc2ccc3c(c2)OCC(=O)N3)cc1 | > 300 mg/kg | 
7 | NC(=O)N1c2ccccc2C=Cc2ccccc21 [CARBAMAZEPINE] | 74.4 mg/kg | ED50 (Mus musculus [2]): 9.2 mg/kg; Activity (Mus musculus [4]): 100%; Activity (Mus musculus [5]): 20%; Activity (Mus musculus [6]): 10%; Activity (Mus musculus [7]): 10%; Activity (Mus musculus [8]): 0%; Activity (Mus musculus [9]): 40%; Activity (Mus musculus [10]): 30%; Activity (Mus musculus [11]): 0%
8 | O=C1COc2cc(NCc3ccccc3)ccc2N1 | 182 mg/kg | 
9 | CCOc1ccc(CNc2ccc3c(c2)OCC(=O)N3)cc1 | > 300 mg/kg | 
10 | O=C1COc2cc(NCc3ccc(Br)cc3)ccc2N1 | > 300 mg/kg | 
11 | CN(Cc1ccc(F)cc1)c1ccc2c(c1)OCC(=O)N2C | > 300 mg/kg | 
12 | O=C1COc2cc(NCc3ccccc3F)ccc2N1 | 183 mg/kg | 
13 | O=C1COc2cc(NCc3ccc(Cl)cc3)ccc2N1 | > 300 mg/kg | 

Reference: ChEMBL document CHEMBL1156692, “Synthesis of novel 7-benzylamino-2H-1,4-benzoxazin-3(4H)-ones as anticonvulsant agents” (Eur J Med Chem, 2008)
